# Tests used:
# Format in all cases: functional
# [1] = test system: EKVX; assay: Cytotoxicity against human EKVX cells assessed as cell growth at 100 nM after 48 hrs by sulforhodamine B assay; settings: read-out: Activity
# [2] = test system: IGROV-1; assay: Cytotoxicity against human IGROV1 cells assessed as cell growth at 10 uM; settings: read-out: Activity
# Outline: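 Single-dose NCI-60 screen at 10 µM. Cells were grown in RPMI 1640 with 5% FBS and 2 mM L-glutamine, then treated for 48 h at 37 °C. Protein was measured by SRB staining with absorbance at 515 nm. Percentage growth was recorded, and inhibition percentage was calculated as 100 minus growth percentage.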
# [3] = test system: IGROV-1; assay: Cytotoxicity against human IGROV1 cells assessed as cell growth at 100 nM after 48 hrs by sulforhodamine B assay; settings: IGROV-1, 48 h, read-out: Activity
# [4] = test system: NCI-H322M; assay: Cytotoxicity against human NCI-H322M cells assessed as cell growth at 10 uM after 48 hrs by sulforhodamine B assay; settings: read-out: Activity
# [5] = test system: UACC-62; assay: Growth inhibition of human UACC62 cells after 48 hrs by sulforhodamine B assay; settings: UACC-62, 48 h; for CC50: read-out: LC50 (the source's name)
# Outline: (§1)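 NCI 60-cell screen, five-dose mode. Cells grown in RPMI 1640 with 5% FBS and 2 mM L-glutamine and plated at 5000-40,000 cells/well according to doubling time. After 24 h preincubation, a Tz plate was TCA-fixed. Five concentrations (10-fold or 1/2 log dilutions) were applied for 48 h at 37 °C. SRB staining read at 515 nm. IC50 taken from [(Ti-Tz)/(C-Tz)]×100 = 50.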
# [6] = test system: MOLT-4; assay: Cytotoxicity against human MOLT4 cells assessed as cell growth at 0.01 uM after 48 hrs by sulforhodamine B assay; settings: MOLT-4, 48 h, read-out: Activity
# [7] = test system: UACC-257; assay: Cytotoxicity against human UACC257 cells assessed as cell growth at 1 uM after 48 hrs by sulforhodamine B assay; settings: UACC-257, 48 h, read-out: Activity
# [8] = test system: UO-31; assay: Cytotoxicity against human UO31 cells assessed as cell growth at 100 nM after 48 hrs by sulforhodamine B assay; settings: UO-31, 48 h, read-out: Activity
# [9] = test system: A498; assay: Cytotoxicity against human A498 cells assessed as cell growth at 0.01 uM after 48 hrs by sulforhodamine B assay; settings: A498, 48 h, read-out: Activity
# Outline: (§2)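 NCI-60 five-dose screen. Cells were grown in RPMI 1640 with 5% FBS and 2 mM L-glutamine, plated at 5000–40,000 cells/well and preincubated for 24 h. Time-zero plates were TCA-fixed. DMSO-solubilized drug was added at five concentrations (10-fold or ½-log serial dilutions) for 48 h at 37 °C, 5% CO2. Cells were TCA-fixed, stained with 0.4% SRB and read at 515 nm. Percent growth used time-zero, control and test absorbances.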
# [10] = test system: U-251; assay: Cytotoxicity against human U251 cells assessed as cell growth at 0.01 uM after 48 hrs by sulforhodamine B assay; settings: U-251, 48 h, read-out: Activity
# [11] = test system: SF-295; assay: Cytotoxicity against human SF295 cells assessed as cell growth at 10 uM after 48 hrs by sulforhodamine B assay; settings: SF-295, 48 h, read-out: Activity
# [12] = test system: M14; assay: Cytotoxicity against human M14 cells assessed as cell growth at 0.01 uM after 48 hrs by sulforhodamine B assay; settings: M14, 48 h, read-out: Activity
# [13] = test system: HT-29; assay: Cytotoxicity against human HT-29 cells assessed as cell growth at 100 nM after 48 hrs by sulforhodamine B assay; settings: HT-29, 48 h, read-out: Activity
# [14] = test system: MDA-MB-468; assay: Growth inhibition of human MDA-MB-468 cells after 48 hrs by sulforhodamine B assay; settings: MDA-MB-468, 48 h; outline: as §1
# [15] = test system: DU-145; assay: Cytotoxicity against human DU145 cells assessed as cell growth at 10 uM after 48 hrs by sulforhodamine B assay; settings: DU-145, 48 h, read-out: Activity
# [16] = test system: ACHN; assay: Cytotoxicity against human ACHN cells assessed as cell growth at 10 uM after 48 hrs by sulforhodamine B assay; settings: read-out: Activity; outline: as §2
# [17] = test system: MOLT-4; assay: Cytotoxicity against human MOLT4 cells assessed as cell growth at 10 uM; settings: read-out: Activity
# Outline: (§3)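 NCI-60 screen: cells grown in RPMI 1640 with 5% FBS and 2 mM L-glutamine, plated at 5000–40,000 cells/well according to doubling time, and preincubated 24 h at 37 °C, 5% CO2. The single 10 µM dose (DMSO stock) was added, then incubated 48 h. Cells were TCA-fixed and stained with 0.4% SRB, read at 515 nm, and growth % calculated against time-zero and control plates.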
# [18] = test system: SF-539; assay: Cytotoxicity against human SF539 cells assessed as cell growth at 100 nM after 48 hrs by sulforhodamine B assay; settings: SF-539, 48 h, read-out: Activity
# [19] = test system: SF-268; assay: Cytotoxicity against human SF268 cells assessed as cell growth at 1 uM after 48 hrs by sulforhodamine B assay; settings: SF-268, 48 h, read-out: Activity
# [20] = test system: HCT-15; assay: Cytotoxicity against human HCT15 cells assessed as cell growth at 10 uM after 48 hrs by sulforhodamine B assay; settings: HCT-15, 48 h, read-out: Activity
# [21] = test system: LOX IMVI; assay: Cytotoxicity against human LOXIMVI cells assessed as cell growth at 100 nM after 48 hrs by sulforhodamine B assay; settings: read-out: Activity
# [22] = test system: NCI/ADR-RES; assay: Cytotoxicity against human NCI/ADR-RES cells assessed as cell growth at 1 uM after 48 hrs by sulforhodamine B assay; settings: read-out: Activity
# [23] = test system: HCT-116; assay: Cytotoxicity against human HCT116 cells assessed as cell growth at 10 uM after 48 hrs by sulforhodamine B assay; settings: HCT-116, 48 h, read-out: Activity
# [24] = test system: SK-OV-3; assay: Cytotoxicity against human SKOV3 cells assessed as cell growth at 100 nM after 48 hrs by sulforhodamine B assay; settings: SK-OV-3, 48 h, read-out: Activity
# [25] = test system: SF-268; assay: Cytotoxicity against human SF268 cells assessed as cell growth at 100 nM after 48 hrs by sulforhodamine B assay; settings: SF-268, 48 h, read-out: Activity
# [26] = test system: HOP-92; assay: Growth inhibition of human HOP92 cells after 48 hrs by sulforhodamine B assay; settings: HOP-92, 48 h; for CC50: read-out: LC50 (the source's name); outline: as §1
# [27] = test system: OVCAR-4; assay: Cytotoxicity against human OVCAR4 cells assessed as cell growth at 100 nM after 48 hrs by sulforhodamine B assay; settings: OVCAR-4, 48 h, read-out: Activity
# [28] = test system: MDA-MB-468; assay: Cytotoxicity against human MDA-MB-468 cells assessed as cell growth at 100 nM after 48 hrs by sulforhodamine B assay; settings: MDA-MB-468, 48 h, read-out: Activity
# [29] = test system: NCI/ADR-RES; assay: Growth inhibition of human NCI/ADR-RES cells after 48 hrs by sulforhodamine B assay; settings: for CC50: read-out: LC50 (the source's name); outline: as §1
# [30] = test system: Malme-3M; assay: Cytotoxicity against human MALME-3M cells assessed as cell growth at 10 uM; settings: read-out: Activity; outline: as §3
SMILES,growth at 0.1 µM [1],growth at 10 µM [2],growth at 0.1 µM [3],growth at 10 µM [4],GI50 [5],TGI [5],CC50 [5],growth at 0.01 µM [6],growth at 1 µM [7],growth at 0.1 µM [8],growth at 0.01 µM [9],growth at 0.01 µM [10],growth at 0.01 µM [12],growth at 0.1 µM [13],GI50 [14],LC50 (concentration giving 50% net cell kill) [14],TGI [14],growth at 10 µM [15],growth at 10 µM [16],growth at 10 µM [17],other results
COc1cc(C)cc(-c2nn(CC#N)cc2-c2ccnc(-c3ccc(N(C)C)cc3)c2)c1,43%,13.1%,16%,27%,0.337 µM,40.7 µM,> 100 µM,93%,48%,39%,88%,105%,93%,25%,181 nM,7.24 µM,635 nM,-48%,-18%,16%,growth at 10 µM [11]: -32%; growth at 0.1 µM [18]: -31%; growth at 1 µM [19]: -2%; growth at 10 µM [20]: -20%; growth at 0.1 µM [21]: 39%; growth at 1 µM [22]: -5%; growth at 10 µM [23]: -44%; growth at 0.1 µM [24]: -6%; growth at 0.1 µM [25]: 31%; GI50 [26]: 557 nM; TGI [26]: 26.6 µM; CC50 [26]: > 100 µM; growth at 0.1 µM [27]: 33%; growth at 0.1 µM [28]: -18%; GI50 [29]: 253 nM; TGI [29]: 0.655 µM; CC50 [29]: > 100 µM; growth at 10 µM [30]: 82%
Cc1cc(O)cc(-c2nn(CC#N)cc2-c2ccnc(-c3ccc(N(C)C)cc3)c2)c1,81%,44%,87%,-11%,3.05 µM,14 µM,72.1 µM,96%,31%,82%,80%,94%,92%,102%,1630 nM,9.94 µM,4020 nM,-66%,-30%,28.1%,growth at 10 µM [11]: -54%; growth at 0.1 µM [18]: 91%; growth at 1 µM [19]: 17%; growth at 10 µM [20]: -39%; growth at 0.1 µM [21]: 101%; growth at 1 µM [22]: -10%; growth at 10 µM [23]: -81%; growth at 0.1 µM [24]: 101%; growth at 0.1 µM [25]: 90%; GI50 [26]: 3030 nM; TGI [26]: 46.8 µM; CC50 [26]: > 100 µM; growth at 0.1 µM [27]: 101%; growth at 0.1 µM [28]: 77%; GI50 [29]: 2540 nM; TGI [29]: 7.93 µM; CC50 [29]: > 100 µM; growth at 10 µM [30]: 75%
COc1cc(C)cc(-c2nn(CC#N)cc2-c2ccc(-c3cccc(C(C)=O)c3)nc2)c1,89%,34.6%,88%,-10%,4.36 µM,> 100 µM,> 100 µM,100%,34%,79%,60%,92%,93%,99%,275 nM,52.3 µM,1490 nM,-48%,4%,28.1%,growth at 0.1 µM [18]: 78%; growth at 1 µM [19]: 23%; growth at 10 µM [20]: 3%; growth at 0.1 µM [21]: 82%; growth at 1 µM [22]: -16%; growth at 10 µM [23]: -53%; growth at 0.1 µM [24]: 104%; growth at 0.1 µM [25]: 91%; GI50 [26]: 2630 nM; TGI [26]: 9.09 µM; CC50 [26]: > 100 µM; growth at 0.1 µM [27]: 92%; growth at 0.1 µM [28]: 9%; GI50 [29]: 1310 nM; TGI [29]: 6.06 µM; CC50 [29]: > 100 µM; growth at 10 µM [30]: 60.5%

# Source: ChEMBL document CHEMBL1165950, “Design and synthesis of new potent anticancer pyrazoles with high FLT3 kinase inhibitory selectivity” (Bioorg Med Chem, 2010)
